The source of these data is ChEMBL document CHEMBL1240422, “Design, synthesis and biological evaluation of 3,5-diaryl-isoxazoline/isoxazole-pyrrolobenzodiazepine conjugates as potential anticancer agents” (2010).

The structures appear in SMILES notation. Calls of active or inactive are those of the source. The calls are words filed in the database; no cut-off is given here. Bounds are passed on as bounds.

The test system of the first assay is SiHa. Briefly: Anticancer activity against human SiHa cells after 48 hrs by SRB assay. It is filed as functional.
Conditions: not given
The method, boiled down:
(§1)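 Cells grown in RPMI 1640 with 10% FBS and 2 mM L-glutamine, plated at densities set by doubling time, and preincubated 24 h at 37 °C, 5% CO2. Compounds were tested at four concentrations (0.1, 1, 10, 100) in triplicate wells with 48 h continuous exposure. Cells were fixed with cold TCA (10% final, 60 min, 4 °C) and stained with 0.4% SRB in 1% acetic acid (20 min, RT). Dye was eluted with 10 mM Trizma base and read at 540 nm (690 nm reference). Percent growth is relative to control wells, plate by plate.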
As to `COc1cc2c(cc1OCCCCCOc1c(OC)cc(C3CC(c4cc(OC)c(OC)c(OC)c4)=NO3)cc1OC)N=C[C@@H]1CCCN1C2=O` (some centres not stated), the GI50 was determined as 180 nM.

In turn, `COc1ccc(-c2cc(-c3cc(OC)c(OC)c(OC)c3)on2)cc1OCCCCOc1cc2c(cc1OC)C(=O)N1CCC[C@H]1C=N2` had a GI50 of 150 nM.

Regarding `COc1cc2c(cc1O)N=C[C@@H]1CCCN1C2=O`, halving of growth (GI50) required 170 nM.

`COc1cc(C2=NOC(c3cc(OC)c(OC)c(OC)c3)C2)ccc1OCCCCCOc1cc2c(cc1OC)C(=O)N1CCC[C@H]1C=N2` (some centres not stated) had a GI50 of under 100 nM.

In turn, `COc1ccc(C2CC(c3cc(OC)c(OC)c(OC)c3)=NO2)cc1OCCCCCOc1cc2c(cc1OC)C(=O)N1CCC[C@H]1C=N2` (some centres not stated) displayed a GI50 of 160 nM.

The compound `COc1ccc(-c2cc(-c3cc(OC)c(OC)c(OC)c3)on2)cc1OCCCCCOc1cc2c(cc1OC)C(=O)N1CCC[C@H]1C=N2` yielded a GI50 of 130 nM.

The next assay deals with A-375. The assay can be described thus: Induction of apoptosis in human A375 cells assessed as increase in PPAR protein level at 4 uM after 24 hrs by Western blotting. It is filed as functional, cell-based.
Conditions: not given
The method in brief:
(§2)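 A375 cells were treated for 24 h and lysed in ice-cold RIPA buffer (1% NP-40, 0.5% deoxycholate, 0.1% SDS, protease inhibitors). Protein was quantified by Bradford assay, and 30 µg/lane was run on 12% SDS-PAGE and transferred to PVDF. Membranes were blocked 2 h at RT in TBST with 5% blocker, incubated with primary antibody overnight at 4 °C, then with HRP secondary (1:2000, 1 h, RT). Detection was by chemiluminescence, with β-actin as loading control.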
Regarding `COc1cc(C2=NOC(c3cc(OC)c(OC)c(OC)c3)C2)ccc1OCCCCCOc1cc2c(cc1OC)C(=O)N1CCC[C@H]1C=N2` (some centres not stated), the result was Active.

In the next assay the test system is A-375. Briefly: Cell cycle arrest in human A375 cells assessed as accumulation at S phase at 4 uM after 24 hrs using propidium iodide staining by FACS. Format: functional.
Conditions: not given
The method in brief: (§3)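 Treated A375 cells (24 h) were harvested with trypsin-EDTA and fixed in ice-cold 70% ethanol (4 °C, 30 min). After a PBS wash, they were incubated with 1 mg/mL RNase A (37 °C, 30 min) and stained with propidium iodide solution containing trisodium citrate and Triton X-100. DNA content was measured by flow cytometry on 20,000 events. Controls were DMSO-treated.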
On to `COc1cc2c(cc1O)N=C[C@@H]1CCCN1C2=O`, for which the Activity came out at 10.62%.

Regarding `COc1cc(C2=NOC(c3cc(OC)c(OC)c(OC)c3)C2)ccc1OCCCCCOc1cc2c(cc1OC)C(=O)N1CCC[C@H]1C=N2` (some centres not stated), the Activity is recorded as 6.4%.

The next assay deals with ZR-75-1. Briefly: Anticancer activity against human ZR-75-1 cells after 48 hrs by SRB assay. It is filed as functional. The following applies: ZR-75-1, 48 h. The method, boiled down:
as §1
`COc1cc2c(cc1OCCCCCOc1c(OC)cc(C3CC(c4cc(OC)c(OC)c(OC)c4)=NO3)cc1OC)N=C[C@@H]1CCCN1C2=O` (some centres not stated) came in with a GI50 of 180 nM.

Compound `COc1ccc(-c2cc(-c3cc(OC)c(OC)c(OC)c3)on2)cc1OCCCCOc1cc2c(cc1OC)C(=O)N1CCC[C@H]1C=N2` registered a concentration for 50% growth inhibition (GI50) of 100 nM.

`COc1cc(C2=NOC(c3cc(OC)c(OC)c(OC)c3)C2)ccc1OCCCCCOc1cc2c(cc1OC)C(=O)N1CCC[C@H]1C=N2` (some centres not stated) came in with a GI50 of under 100 nM.

`COc1ccc(C2CC(c3cc(OC)c(OC)c(OC)c3)=NO2)cc1OCCCCCOc1cc2c(cc1OC)C(=O)N1CCC[C@H]1C=N2` (some centres not stated) returned a GI50 of 120 nM.

Consider `COc1ccc(-c2cc(-c3cc(OC)c(OC)c(OC)c3)on2)cc1OCCCCCOc1cc2c(cc1OC)C(=O)N1CCC[C@H]1C=N2`, for which the GI50 is under 100 nM.

The test system of another assay is A-375. Briefly: Induction of apoptosis in human A375 cells assessed as reduction in CDK2 protein level at 4 uM after 24 hrs by Western blotting. It is filed as functional, cell-based.
Conditions: not given
The method, boiled down:
as §2
On to `COc1cc(C2=NOC(c3cc(OC)c(OC)c(OC)c3)C2)ccc1OCCCCCOc1cc2c(cc1OC)C(=O)N1CCC[C@H]1C=N2` (some centres not stated), for which the result was Active.

The next assay relates to A-375. Briefly: Cell cycle arrest in human A375 cells assessed as accumulation at G2/M phase at 4 uM after 24 hrs using propidium iodide staining by FACS.
Conditions: not given
It is filed as functional. The method in brief:
as §3
Consider `COc1cc2c(cc1O)N=C[C@@H]1CCCN1C2=O`, for which the Activity is 1.33%.

Regarding `COc1cc(C2=NOC(c3cc(OC)c(OC)c(OC)c3)C2)ccc1OCCCCCOc1cc2c(cc1OC)C(=O)N1CCC[C@H]1C=N2` (some centres not stated), the Activity is reported as 1.15%.

A further assay concerns A2780. Briefly: Anticancer activity against human A2780 cells after 48 hrs by SRB assay. It is filed as functional. The following applies: A2780, 48 h. The method in brief:
(§4)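 Grown in RPMI 1640 with 10% FBS and 2 mM L-glutamine at 37 °C, 5% CO2. Seeded at densities set by doubling time, then preincubated 24 h. Continuous 48 h drug exposure at four concentrations (0.1, 1, 10, 100), triplicate wells. Fixed with cold TCA (final 10%) at 4 °C, 60 min. Stained with 0.4% SRB in 1% acetic acid, eluted with 10 mM Tris base, read at 540/690 nm. Percent growth versus control wells.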
Regarding `COc1cc2c(cc1OCCCCCOc1c(OC)cc(C3CC(c4cc(OC)c(OC)c(OC)c4)=NO3)cc1OC)N=C[C@@H]1CCCN1C2=O` (some centres not stated), the GI50 was 150 nM.

`COc1ccc(-c2cc(-c3cc(OC)c(OC)c(OC)c3)on2)cc1OCCCCOc1cc2c(cc1OC)C(=O)N1CCC[C@H]1C=N2` came in with a concentration for 50% growth inhibition (GI50) of 140 nM.

`COc1cc2c(cc1O)N=C[C@@H]1CCCN1C2=O` had a GI50 of 140 nM.

The compound `COc1cc(C2=NOC(c3cc(OC)c(OC)c(OC)c3)C2)ccc1OCCCCCOc1cc2c(cc1OC)C(=O)N1CCC[C@H]1C=N2` (some centres not stated) had a GI50 of under 100 nM.

`COc1ccc(C2CC(c3cc(OC)c(OC)c(OC)c3)=NO2)cc1OCCCCCOc1cc2c(cc1OC)C(=O)N1CCC[C@H]1C=N2` (some centres not stated): halving of growth (GI50) required 140 nM.

The compound `COc1ccc(-c2cc(-c3cc(OC)c(OC)c(OC)c3)on2)cc1OCCCCCOc1cc2c(cc1OC)C(=O)N1CCC[C@H]1C=N2` returned a GI50 of 120 nM.

Another assay deals with A-375. The assay can be described thus: Cell cycle arrest in human A375 cells assessed as accumulation at G0/G1 phase at 4 uM after 24 hrs using propidium iodide staining by FACS. It is filed as functional.
Conditions: not given
The method in brief: as §3
Take `COc1cc2c(cc1O)N=C[C@@H]1CCCN1C2=O`: the Activity turned out to be 88.05%.

`COc1cc(C2=NOC(c3cc(OC)c(OC)c(OC)c3)C2)ccc1OCCCCCOc1cc2c(cc1OC)C(=O)N1CCC[C@H]1C=N2` (some centres not stated): the Activity is on record as 92.45%.

A further assay deals with KB. The assay can be described thus: Anticancer activity against human KB cells after 48 hrs by SRB assay. It is filed as functional.
Conditions: not given
The method in brief: as §4
On to `COc1cc2c(cc1OCCCCCOc1c(OC)cc(C3CC(c4cc(OC)c(OC)c(OC)c4)=NO3)cc1OC)N=C[C@@H]1CCCN1C2=O` (some centres not stated), for which growth was halved (GI50) at 180 nM.

As to `COc1ccc(-c2cc(-c3cc(OC)c(OC)c(OC)c3)on2)cc1OCCCCOc1cc2c(cc1OC)C(=O)N1CCC[C@H]1C=N2`, halving of growth (GI50) required 150 nM.

Take `COc1cc2c(cc1O)N=C[C@@H]1CCCN1C2=O`: halving of growth (GI50) required 170 nM.

Consider `COc1cc(C2=NOC(c3cc(OC)c(OC)c(OC)c3)C2)ccc1OCCCCCOc1cc2c(cc1OC)C(=O)N1CCC[C@H]1C=N2` (some centres not stated), for which the GI50 was under 100 nM.

The compound `COc1ccc(C2CC(c3cc(OC)c(OC)c(OC)c3)=NO2)cc1OCCCCCOc1cc2c(cc1OC)C(=O)N1CCC[C@H]1C=N2` (some centres not stated) registered a GI50 of 160 nM.

`COc1ccc(-c2cc(-c3cc(OC)c(OC)c(OC)c3)on2)cc1OCCCCCOc1cc2c(cc1OC)C(=O)N1CCC[C@H]1C=N2` came in with a GI50 of 130 nM.

The next assay has as its system A-375. The assay can be described thus: Induction of apoptosis in human A375 cells assessed as caspase3 activation at 4 uM after 24 hrs by fluorimetry. Format: functional, cell-based.
Conditions: not given
The method in brief: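 Caspase-3 activity was measured by a fluorometric assay on lysates of treated and untreated A375 cells.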
Take `COc1cc(C2=NOC(c3cc(OC)c(OC)c(OC)c3)C2)ccc1OCCCCCOc1cc2c(cc1OC)C(=O)N1CCC[C@H]1C=N2` (some centres not stated): the outcome was Active.
